Data from paper PMC4720131 (ACS Chemical Biology, 2015).

Tested on: HIV-1 Gag-Pol/Gag (frameshifting)
Assay: Western blot of virion proteins, ratio p160 to p24+p55
Type: cell-based
Conditions: protease inhibitor control
How it was run: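 Virions came from HEK293T producer cells transfected with an NL4-3 proviral vector (nef replaced by GFP, env deleted) plus VSV-G plasmid at 1:0.5. Test compound added 4 h post-transfection, media harvested at 24 h and 0.45-μm filtered. Virion proteins run on SDS-PAGE and blotted with anti-p24 to detect p24, p55 and p160. p160/(p24+p55) ratio taken by scanning densitometry. Indinavir served as protease-inhibitor control.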

CC(C)(C)NC(=O)[C@@H]1CN(Cc2cccnc2)CCN1C[C@@H](O)C[C@@H](Cc1ccccc1)C(=O)N[C@H]1c2ccccc2C[C@H]1O [Indinavir, indinavir]
effect on p160 on virion blot (in words): No buildup of p160 was observed
